In brackets after ≈: the same amount, converted by molar mass. Activity calls are given as the source filed them. The calls are words filed in the database; no cut-off is given here.
Tests used:
[1] = molecular target: T1, Lysosomal alpha-glucosidase (Homo sapiens, UniProt P10253); test: Inhibition of wild type recombinant GAA preincubated for 5 mins measured after 45 mins using red-shifted dye by fluorescence assay
[2] = molecular target: T1, Lysosomal alpha-glucosidase; test: Inhibition of wild type recombinant GAA preincubated for 5 mins measured after 45 mins using blue-shifted dye by fluorescence assay
[3] = molecular target: T1, Lysosomal alpha-glucosidase; test: Increase in translocation of GAA to lysosome in human F0833 cells at 1 uM after 5 days by confocal laser-scanning microscopic analysis; assay type: cell-based
Procedure, shortened: (§1)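 Wild-type primary dermal fibroblasts or Pompe patient fibroblasts (F3248, F0833, F2845; low passage) treated with compound for 5 or 6 days. Fixed in 3% paraformaldehyde, permeabilized with 0.1% Triton X-100, blocked, stained with mouse anti-GAA (Alexa-488) and goat anti-cathepsin D (Alexa-555), DAPI counterstain. Confocal images taken at fixed laser settings; percentage of cells with lysosomal GAA co-localization scored.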

Caco-2 [4] = test: Efflux ratio from basolateral to apical side to apical to basolateral side of human Caco2 cells; assay type: ADME, cell-based
[5] = molecular target: T1, Lysosomal alpha-glucosidase; test: Increase in translocation of GAA to lysosome in human F3248 cells at 1 uM after 5 days by confocal laser-scanning microscopic analysis; assay type: cell-based; procedure, shortened: as §1
[6] = molecular target: T1, Lysosomal alpha-glucosidase; test: Binding affinity at wild type recombinant GAA assessed as rise in melting temperature of protein using SYPRO Orange dye by fluorescence assay
Procedure, shortened: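 Thermal shift of recombinant wild-type GAA (1 μM) with SYPRO Orange (5×) in 50 mM citrate buffer pH 5.0 with 100 mM KCl, 10 mM NaCl, 1 mM MgCl2. Six-point compound series, 0.82–200 μM final, 2% DMSO, DMSO controls. Heated 20 to 95 °C at 4.8 °C/s; fluorescence ex 498/em 580 nm; Tm calculated from the melt curve.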

[7] = molecular target: T1, Lysosomal alpha-glucosidase; test: Increase in translocation of GAA to lysosome in human F2845 cells at 1 uM after 5 days by confocal laser-scanning microscopic analysis; assay type: cell-based; procedure, shortened: as §1
Caco-2 [8] = test: Permeability from basolateral to apical side of human Caco2 cells
[9] = molecular target: T1, Lysosomal alpha-glucosidase; test: Increase in GAA activity in human wild type skin fibroblasts incubated for 5 days by fluorescence assay relative to vehicle-treated control
Procedure, shortened: (§2)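 Fibroblasts seeded at 5,000 cells/well and treated 5 days, with media and compound renewed on day 3. Assayed directly or after PBS wash and 18 h or 40 h in compound-free medium. Cells were incubated 2 h at 37 °C in pH 4.0 citrate/phosphate buffer with 3 mM 4-MUG and acarbose, then stopped at pH 10. Background subtracted, normalized to vehicle (100%); triplicate, mean ±SD.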

[10] = molecular target: T1, Lysosomal alpha-glucosidase; test: Increase in GAA activity in human wild type skin fibroblasts incubated for 5 days followed by 18 to 40 hrs wash out by fluorescence assay relative to vehicle-treated control; procedure, shortened: as §2
[11] = molecular target: T1, Lysosomal alpha-glucosidase; test: Binding affinity at wild type recombinant GAA assessed as thermostabilization of protein at 50 uM incubated at 66 degC for 60 mins
Procedure, shortened: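 GAA incubated at 66 °C for 60 min with compound at 50 μM, compared with room-temperature incubation. Residual enzymatic activity read out and expressed as the ratio of heated to room-temperature activity; DMSO controls run in duplicate.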

[12] = molecular target: T1, Lysosomal alpha-glucosidase; test: Increase in translocation of GAA to lysosome in human F3248 cells at 5 uM after 5 days by confocal laser-scanning microscopic analysis; assay type: cell-based; procedure, shortened: as §1
Caco-2 [13] = test: Permeability from apical to basolateral side of human Caco2 cells
[14] = molecular target: T1, Lysosomal alpha-glucosidase; test: Increase in GAA activity in human F2845 cells incubated for 5 days by fluorescence assay relative to vehicle-treated control; assay type: cell-based; procedure, shortened: as §2
[15] = molecular target: T1, Lysosomal alpha-glucosidase; test: Increase in GAA activity in human F2845 cells incubated for 5 days followed by 18 to 40 hrs wash out by fluorescence assay relative to vehicle-treated control; assay type: cell-based; procedure, shortened: as §2
[16] = Cytotoxicity in human F2845 cells at 5 uM after 6 days by confocal laser-scanning microscopic analysis; assay type: cell-based; conditions: f2845, 144 h
Procedure, shortened: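 Primary wild-type dermal fibroblasts and patient-derived Pompe fibroblasts (passage 7) grown on chamber slides and exposed to compound for 5 or 6 days. Viability judged from the cultures examined by immunostaining and confocal microscopy.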

[17] = molecular target: T1, Lysosomal alpha-glucosidase; test: Increase in translocation of GAA to lysosomes in human wild type fibroblasts at 15 uM after 6 days confocal laser-scanning microscopic analysis; procedure, shortened: as §1
[18] = molecular target: T1, Lysosomal alpha-glucosidase; test: Increase in translocation of GAA to lysosome in human F0833 cells at 5 uM after 5 days by confocal laser-scanning microscopic analysis; assay type: cell-based; procedure, shortened: as §1
[19] = molecular target: T1, Lysosomal alpha-glucosidase; test: Increase in translocation of GAA to lysosomes in human wild type skin fibroblasts at 5 uM after 6 days by confocal laser-scanning microscopic analysis; procedure, shortened: as §1
Liver = test: Half life in mouse liver microsomes
[20] = Aqueous solubility in PBS buffer
[21] = molecular target: T1, Lysosomal alpha-glucosidase; test: Ratio of Kd for wild type recombinant NT-495 labelled GAA to IC50 for wild type recombinant GAA (unknown origin
[22] = molecular target: T1, Lysosomal alpha-glucosidase; test: Increase in translocation of GAA to lysosome in human F2845 cells at 5 uM after 5 days by confocal laser-scanning microscopic analysis; assay type: cell-based; procedure, shortened: as §1

Compound: CC(=O)c1ccc(N2CCN(C(=O)c3ccc4c(c3)CCC(=O)N4)CC2)cc1
- IC50 [1]: Not Active
- IC50 [2]: Not Active

Compound: O=C1Cc2cc(S(=O)(=O)N3CCN(c4ccc(CO)cc4)CC3)ccc2N1
- IC50 ([1]; read-out: IC50): 13 µM
- IC50 ([2]; read-out: IC50): 13 µM

Compound: O=C1Cc2cc(S(=O)(=O)N3CCN(c4ccc(C(F)(F)F)cc4)CC3)ccc2N1
- IC50 [1]: Not Active
- IC50 [2]: Not Active

Compound: O=Cc1ccc(N2CCN(S(=O)(=O)c3ccc4c(c3)CC(=O)N4)CC2)cc1
- IC50 ([1]; read-out: IC50): 4.11 µM
- IC50 ([2]; read-out: IC50): 3.66 µM

Compound: CC(=O)c1ccc(N2CCN(S(=O)(=O)c3ccc4[nH]c(=O)oc4c3)CC2)cc1
- IC50 [1]: Not Active
- IC50 [2]: Not Active

Compound: CC(=O)N1CCN(c2ccc(NS(=O)(=O)c3ccc4c(c3)CC(=O)N4)cc2)CC1
- IC50 [1]: Not Active
- IC50 [2]: Not Active

Compound: CC(=O)c1ccc(N2CCN(S(=O)(=O)c3ccc(N4CCCC4=O)cc3)CC2)cc1
- IC50 [1]: Not Active
- IC50 [2]: Not Active

Compound: O=C1Cc2cc(S(=O)(=O)N3CCN(c4ccc(Cl)cc4)CC3)ccc2N1
- IC50 ([1]; read-out: IC50): 94.3 µM
- IC50 ([2]; read-out: IC50): 94.3 µM

Compound: CC(=O)c1ccc(N2CCN(C(=O)c3ccc4c(c3)CC(=O)N4)CC2)cc1
- IC50 [1]: Not Active
- IC50 [2]: Not Active

Compound: COc1ccc(N2CCN(S(=O)(=O)c3ccc4c(c3)CC(=O)N4)CC2)cc1
- IC50 ([1]; read-out: IC50): 18.8 µM
- IC50 ([2]; read-out: IC50): 23.7 µM

Compound: CC(=O)c1ccc(N2CCN(S(=O)(=O)c3ccc4c(c3)CCC(=O)N4)CC2)cc1
- IC50 [1]: Not Active
- IC50 [2]: Not Active

Compound: O=C1Cc2cc(S(=O)(=O)N3CCN(c4ccc([N+](=O)[O-])cc4)CC3)ccc2N1
- IC50 ([1]; read-out: IC50): 3.26 µM
- IC50 ([2]; read-out: IC50): 3.66 µM

Compound: CC(=O)c1ccc(N2CCN(S(=O)(=O)c3ccc4c(c3)C(=O)OC4)CC2)cc1
- IC50 [1]: Not Active
- IC50 [2]: Not Active

Compound: CC(=O)c1ccc(N2CCN(S(=O)(=O)c3cc4c(cc3Cl)NC(=O)C4)CC2)cc1
- Activity [3]: inactive
- Ratio (Caco-2 [4]): 0.57
- Activity [5]: inactive
- Activity [6]: Active
- Activity [7]: inactive
- Papp (Caco-2 [8]): 30.9 ×10⁻⁶ cm/s
- Activity [9]: Active
- Activity [10]: Active
- Activity [11]: Active
- IC50 ([1]; read-out: IC50): 1.63 µM
- Activity [12]: Active
- Papp (Caco-2 [13]): 54.3 ×10⁻⁶ cm/s
- Activity [14]: Active
- Activity [15]: Active
- Activity [16]: Toxic
- Activity [17]: 40%
- Activity [18]: Active
- Activity [19]: 30%
- t1/2 (Liver): > 1 h
- IC50 ([2]; read-out: IC50): 1.63 µM
- solubility [20]: 20.8 µM (≈ 9.03 µg/mL)
- Ratio [21]: 20
- Activity [22]: Active

Compound: O=C1Cc2cc(S(=O)(=O)N3CCN(c4ccc(O)cc4)CC3)ccc2N1
- Papp (Caco-2 [8]): 19.5 ×10⁻⁶ cm/s
- IC50 ([1]; read-out: IC50): 2.37 µM
- Papp (Caco-2 [13]): 17.8 ×10⁻⁶ cm/s
- t1/2 (Liver): > 1 h
- IC50 ([2]; read-out: IC50): 1.88 µM
- solubility [20]: 37.3 µM (≈ 13.9 µg/mL)

Compound: CC(=O)c1ccc(N2CCN(S(=O)(=O)c3ccc4c(c3)C(Cl)(Cl)C(=O)N4)CC2)cc1
- IC50 ([1]; read-out: IC50): 41 µM
- IC50 ([2]; read-out: IC50): 32.6 µM
